Measured values from ChEMBL document CHEMBL1127609, “Cyclic benzamides as mixed dopamine D2/serotonin 5-HT2 receptor antagonists: potential atypical antipsychotic agents” (J Med Chem, 1994).

Experiments:
[1] = target: Serotonin 2 (5-HT2) receptor (Rattus norvegicus, UniProt P30994+P08909+P14842); experiment: In vitro binding affinity was measured on serotonergic 5-hydroxytryptamine 2 receptor by displacement of [3H]- ketanserin; format: protein assay
Mus musculus [2] = experiment: In vivo the ability to antagonize the apomorphine induced climbing response in mice; format: functional
Summary of the method: (§1)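 Male CD-1 mice (20–25 g) were acclimated ≥30 min in wire-mesh cages. Drug in 0.5% methyl cellulose or vehicle was given po 60 min before sc apomorphine HCl 5 mg/kg in 0.0001 N HCl, N = 6/dose group. Climbing and stereotypy were scored every 5 min for 30 min, starting at 5 min. The six scores were averaged and % antagonism taken versus controls. ED50 by Litchfield–Wilcoxon.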

[3] = target: T1, 5-hydroxytryptamine receptor 1A (Rattus norvegicus, UniProt P19327); experiment: In vitro binding affinity was measured on serotonergic 5-hydroxytryptamine 1A receptor by displacement of [3H]- tetralin
T1 sequence (P19327 whole entry): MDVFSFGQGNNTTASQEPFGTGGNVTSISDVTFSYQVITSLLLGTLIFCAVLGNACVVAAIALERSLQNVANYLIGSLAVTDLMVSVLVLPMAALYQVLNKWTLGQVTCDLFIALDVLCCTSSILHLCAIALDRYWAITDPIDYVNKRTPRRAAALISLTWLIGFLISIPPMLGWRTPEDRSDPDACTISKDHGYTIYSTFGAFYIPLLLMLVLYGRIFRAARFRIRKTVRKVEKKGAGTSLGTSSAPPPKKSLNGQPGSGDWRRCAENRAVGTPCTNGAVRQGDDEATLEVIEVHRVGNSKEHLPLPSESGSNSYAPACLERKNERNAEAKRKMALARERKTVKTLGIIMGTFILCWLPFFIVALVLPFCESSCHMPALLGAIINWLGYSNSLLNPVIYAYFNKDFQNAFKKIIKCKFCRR
Summary of the method: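 Rat hippocampus membranes from male Sprague-Dawley rats, homogenized in 50 mM Tris pH 7.7, preincubated 10 min at 37 °C. Final incubation buffer was 50 mM Tris, 4 mM CaCl2, 10 μM pargyline, 0.1% ascorbic acid, pH 7.4. [3H]-8-OH-DPAT at 0.3 nM final, 30 min at 25 °C, then filtration. Nonspecific binding was defined with 10 μM serotonin.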

Mus musculus [4] = experiment: Tested in vivo for their ability to antagonize the apomorphine induced stereotypy response in mice after peroral administration; format: functional; conditions: po; summary of the method: as §1
Mus musculus [5] = experiment: Tested in vivo for their ability to induction of catalepsy in mice after peroral administration; format: functional; conditions: po
Summary of the method: (§2)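 Catalepsy induction was tested in male CD-1 mice (20–25 g). Drug was given in 0.5% methyl cellulose vehicle at 0.5–2.0 mL/100 g. ED50 by Litchfield–Wilcoxon.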

Mus musculus [6] = experiment: In vivo the ability to antagonize the apomorphine induced climbing response in mice after peroral administration; format: functional; conditions: po; summary of the method: as §1
Mus musculus [7] = experiment: Tested in vivo for their ability to induction of catalepsy in mice; format: functional; summary of the method: as §2
Mus musculus [8] = experiment: Tested in vivo for their ability to antagonize the apomorphine induced stereotypy response in mice; format: functional; summary of the method: as §1

IC50 [1] [nM] | IC50 [3] [nM] | Compound | ED50 (Mus musculus [2]; Mus musculus, read-out: ED50) [mg/kg] | ED50 (Mus musculus [4]) [mg/kg] | ED50 (Mus musculus [5]) [mg/kg] | ED50 (Mus musculus [6]) [mg/kg] | ED50 (Mus musculus [7]) [mg/kg] | ED50 (Mus musculus [8]) [mg/kg] | ED50 (Mus musculus [2]) [mg/kg]
7.6 | 0.19 | O=C1c2ccccc2C(=O)N1CCCCN1CCN(c2nsc3ccccc23)CC1 | 6.2 |  |  |  |  |  | 
2.9 | 1.7 | O=c1c2ccccc2nnn1CCCCN1CCN(c2nsc3ccccc23)CC1 |  | 57.8 | 252 | 19.1 |  |  | 
2.3 | 0.59 | O=c1c2ccccc2ncn1CCCCN1CCN(c2nsc3ccccc23)CC1 |  |  |  | 6.2 |  |  | 
150 | 350 | O=c1c2ccccc2[nH]n1CCCCN1CCN(c2nsc3ccccc23)CC1 |  |  |  | > 25 |  |  | 
140 | 120 | O=c1c2ccccc2sn1CCCCN1CCN(c2nsc3ccccc23)CC1 |  |  |  | > 25 |  |  | 
4.2 | 4.1 | O=C1c2ccccc2CCCN1CCCCN1CCN(c2nsc3ccccc23)CC1 | > 25 |  |  |  |  |  | 
5.1 | 7 | O=C1c2ccccc2CN1CCCCN1CCN(c2nsc3ccccc23)CC1 | 6.3 |  |  |  | > 360 | 24.7 | 
0.84 | 3.4 | Cc1nn(CCCCN2CCN(c3nsc4ccccc34)CC2)c(=O)c2ccccc12 |  |  |  | 30.4 |  |  | 
4.7 | 1.8 | O=C1Cc2ccccc2C(=O)N1CCCCN1CCN(c2nsc3ccccc23)CC1 | 12.2 |  |  |  | 133 | 40.3 | 
7.9 | 33 | CCOC(=O)n1c2ccccc2c(=O)n1CCCCN1CCN(c2nsc3ccccc23)CC1 | > 25 |  |  |  |  |  | 
76 | 2.6 | O=c1[nH]n(CCCCN2CCN(c3nsc4ccccc34)CC2)c(=O)c2ccccc12 |  |  |  | > 25 |  |  | 
1.8 | 10 | O=c1c2ccccc2cnn1CCCCN1CCN(c2nsc3ccccc23)CC1 |  | 29.8 | 70.4 | 9.5 |  |  | 
1.9 | 0.64 | O=C1c2ccccc2CCN1CCCCN1CCN(c2nsc3ccccc23)CC1 | 16.4 |  |  |  |  |  | 
1.1 | 0.4 | O=C1c2ccccc2S(=O)(=O)N1CCCCN1CCN(c2nsc3ccccc23)CC1 |  |  |  | 48.7 |  |  | 
0.76 | 0.82 | O=C1C2CCCCC2C=NN1CCCCN1CCN(c2nsc3ccccc23)CC1 (stereo in doubt; 52) |  |  |  |  |  |  | 16.2
0.38 | 0.021 | O=C1C2CCCCC2C=NN1CCCCN1CCN(c2nsc3ccccc23)CC1 (stereo in doubt; 53) | 25 |  |  |  |  |  | 
 |  | O=C(CCCN1CCC(O)(c2ccc(Cl)cc2)CC1)c1ccc(F)cc1 [HALOPERIDOL] |  |  |  |  | 3 | 0.9 | 
